# Assay results collected from several papers.
# Each line is one published result; the experiments were not run side by side.
# Target: NT-3 growth factor receptor (NTRK3, Homo sapiens, UniProt Q16288)
SMILES,observed,method,concentration,remaining binding [%]
C[C@@H](c1ccc(-n2cnc3c(N)ncnc32)cc1)N1CCc2nn(C)c(Cc3ccccc3)c2C1=O,binding,competition with immobilised ligand,0.1 µM,40
F[C@@H]1CCN(c2nccc(-c3cnn4ncccc34)n2)C1,binding,,1 µM,100
CSc1cccnc1N1CCN(Cc2nc3ccccc3[nH]2)CC1,cell-free assay,competition with immobilised ligand,1 µM,83
c1cnn2ncc(-c3ccnc(N4CCC45COC5)n3)c2c1,binding,,1 µM,73
O=C(c1ccc(Nc2ncc(Cl)c(-c3cc4ccccc4s3)n2)cc1)N1CCC(N2CCCC2)CC1,binding,competition with immobilised ligand,1 µM,36
CN(CCCC(F)(F)F)c1nccc(-c2cnn3ncccc23)n1,binding,,1 µM,100
CO[C@@H](C)c1c(Nc2ccc([C@H](N(C)C(=O)C3CCS(=O)(=O)CC3)C(F)(F)F)cc2)cnc2cc(Cl)nn12,cell-free assay,competition with immobilised ligand,1 µM,100
C[C@@H]1CCN(c2nccc(-c3cnn4ncccc34)n2)C1,binding,,1 µM,70
O=C(Nc1cccnn1)N1CC(C/C=C/c2cncc(Oc3ccc(C(F)(F)F)cn3)n2)C1,cell-free assay,competition with immobilised ligand,1 µM,85
O=C(NCC1CCOCC1)c1n[nH]cc1NC(=O)c1c(F)cccc1F,binding,competition with immobilised ligand,1 µM,98
N[C@@H]1CCN(c2nccc(-c3cnn4ncccc34)n2)C1,binding,,1 µM,100
O=C(c1ccc(Nc2ncc(Cl)c(-c3ccc(Cl)s3)n2)cc1)N1CCC(N2CCCC2)CC1,binding,competition with immobilised ligand,1 µM,24
CN1CCN(c2cnc3c(C4CCN(C(=O)c5ccc(OC(F)(F)F)cc5N)CC4)ncnc3c2)CC1,cell-free assay,competition with immobilised ligand,1 µM,100
CC1CCCN1c1nccc(-c2cnn3ncccc23)n1 (stereo not shown),binding,,1 µM,100
Nc1ncc2c(n1)-c1c([nH]c3ccc(C#CC4CC4)cc13)CCCC2,binding,competition with immobilised ligand,1 µM,99
C[C@H](NC(=O)c1cnc2n1[C@](C)(Cc1ccc(C#N)cc1)C(=O)N2c1cc(Cl)c(F)c(Cl)c1)C(=O)NC1(c2ccccn2)CC1,cell-free assay,competition with immobilised ligand,1 µM,100
CNC(=O)[C@@H]1CC[C@@H](n2c(-c3ccc4cnccc4c3)nc3ccc(C(=O)NCc4cccc(C(N)=O)c4)cc32)C1,binding,competition with immobilised ligand,1 µM,100
O=C(NCc1ncc(C(F)(F)F)cc1Cl)c1ccc2c(c1)C1(CCS(=O)(=O)CC1)[C@@H](C1CC1)N2S(=O)(=O)c1ccc(F)cc1,cell-free assay,competition with immobilised ligand,1 µM,71
CCN1CCN(Cc2ccc(C(=O)Nc3ccc(C)c(Oc4ccc5c(c4)CC(=O)N5)c3)cc2C(F)(F)F)CC1,binding,competition with immobilised ligand,1 µM,68
CN(c1nccc(-c2cnn3ncccc23)n1)C1CC1,binding,,1 µM,100
O=C(NCCCN1CCOCC1)c1ccc(Nc2nccc(-c3cc4ccccc4s3)n2)cc1,binding,competition with immobilised ligand,1 µM,75
O=c1nc(-c2ccccn2)sc2ccccc12,cell-free assay,competition with immobilised ligand,1 µM,72
